Compound activity: PubChem BioAssay, The Scripps Research Institute Molecular Screening Center
Shown are actives, neighbours in structure and some others; about 1.9% of the full set was active somewhere.
M5 antag: human M5 muscarinic receptor antagonists, primary screen, CHO cells, Fluo-8 calcium fluorescence; Muscarinic acetylcholine receptor M5 (Homo sapiens), P08912; CHO-hM5 cells, ACh EC80; inhibition, % at 3 µM; 360,000 compounds, 0.59% hits; AID 624040, 2012;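 active = inhibition above a per-plate cutoff, the mean of that plate's test compounds plus 3 SD, cut at about 27% in these data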;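 also: 0% = acetylcholine EC80 with DMSO and 100% = DMSO without agonist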
M5 PAM: human M5 muscarinic receptor positive allosteric modulators, primary screen, CHO-K1 cells, Fluo-8 calcium fluorescence; activation, % at 3 µM; Muscarinic acetylcholine receptor M5 (Homo sapiens), P08912; CHO-K1 hM5, ACh EC20 PAM; 0% = ACh EC20, 100% = ACh EC100; AID 624038, 2012; 360,000 compounds, 0.3% hits;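 active = activation above the run cutoff, the mean activation of all test compounds plus 3 SD, cut at about 18% in these data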
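Measured by: Fluo-8 calcium fluorescence; material: human M5 receptor in CHO-K1 cells; schedule: Post-acetylcholine fluorescence recording 140 s; benchmarks: low control EC20 acetylcholine (0%), high control EC100 acetylcholine (100%); read-out: Max/basal fluorescence ratio as % of EC20–EC100 ACh window; compound: single dose, 3 µM nominal final test concentration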
M5 ag: human M5 muscarinic receptor agonists, primary screen, CHO-K1 cells, Fluo-8 calcium fluorescence. Muscarinic acetylcholine receptor M5 (Homo sapiens), P08912. CHO-K1 hM5 cells; 0% DMSO wells, 100% maximal acetylcholine response. activation, % at 3 µM. 360,000 compounds, 0.19% hits. AID 624037, 2012;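 active = activation above the run's mean over test compounds plus 3 SD, cut at about 23% in these data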;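 also: signal is peak over basal fluorescence ratio across the kinetic read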
M4 PAM: human M4 muscarinic receptor positive allosteric modulators, primary screen, CHO-K1 cells, Fluo-8 calcium fluorescence. Muscarinic acetylcholine receptor M4 (Homo sapiens), P08173. CHO-K1 hM4/Gqi5, ACh EC20; 0% = ACh EC20, 100% = maximal ACh. activation, % at 3 µM. 360,000 compounds, 0.4% hits. AID 624126, 2012;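 active = activation above its plate's cutoff, the mean activation of sample wells plus 3 SD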
Target sequence (P08173 whole entry, looked up): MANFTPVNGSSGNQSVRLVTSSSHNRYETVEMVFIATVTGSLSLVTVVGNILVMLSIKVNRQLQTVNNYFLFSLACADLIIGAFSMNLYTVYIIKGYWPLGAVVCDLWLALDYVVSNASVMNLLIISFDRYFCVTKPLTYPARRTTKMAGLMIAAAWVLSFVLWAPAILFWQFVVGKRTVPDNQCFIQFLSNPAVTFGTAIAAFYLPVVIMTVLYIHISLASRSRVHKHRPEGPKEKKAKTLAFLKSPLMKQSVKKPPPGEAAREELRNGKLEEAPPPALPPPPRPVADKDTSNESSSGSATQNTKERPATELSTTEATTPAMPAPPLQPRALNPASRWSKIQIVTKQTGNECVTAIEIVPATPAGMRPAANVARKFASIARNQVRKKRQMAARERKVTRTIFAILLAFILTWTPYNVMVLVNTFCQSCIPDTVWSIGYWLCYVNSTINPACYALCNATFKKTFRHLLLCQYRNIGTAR
CHRM4 antagonist: human M4 muscarinic receptor antagonists, primary screen, CHO cells, Fluo-8 calcium fluorescence | Muscarinic acetylcholine receptor M4 (Homo sapiens), P08173 | inhibition, % at 3 µM | 360,000 compounds, 0.73% hits | AID 624125, 2012 | CHO-hM4 cells, ACh EC80;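 active = inhibition above its plate's cutoff, the mean inhibition of sample wells plus 3 SD, cut at about 27% in these data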;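 also: 0% = acetylcholine EC80 with DMSO and 100% = DMSO without agonist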
CHRM4 agonist: human M4 muscarinic receptor agonists, primary screen, CHO-K1 cells, Fluo-8 calcium fluorescence. Muscarinic acetylcholine receptor M4 (Homo sapiens), P08173. CHO-K1 hM4/Gqi5; vehicle 0%, full acetylcholine response 100%. activation, % at 3 µM. 360,000 compounds, 0.14% hits. AID 624127, 2012;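 active = activation above the run mean over all test wells plus 3 SD, cut at about 32% in these data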;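 also: peak over basal fluorescence ratio per well then scaled between controls; 0% = DMSO wells and 100% = acetylcholine at EC100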
Numbers without * were called inactive.

SMILES | M5 antag | M5 PAM | M5 ag | M4 PAM | CHRM4 antagonist | CHRM4 agonist
COc1ccc(N(C(=O)COc2ccccc2OC)S(=O)(=O)c2ccc(C)cc2)cc1 | -3 | 6 | -4 | 26* | -6 | 1
CCNC(=O)CN(C1CCCCC1)S(C)(=O)=O | -12 | 12 | 1 | 22* | -4 | 3
CCc1ccc(Cn2ncc3c(C(=O)O)cc(C)nc32)cc1 | 10 | -4 | 0 | -16 | 34* | 1
COCCNC(=O)CN(C(=O)c1ccc(N2CCCC2)nc1)c1ccc(Cl)cc1 | -15 | -6 | 10 | 1 | -12 | 1
CCc1ccc(C(=O)C(C)OC(=O)CNS(=O)(=O)c2ccc(C)cc2)cc1 (stereo not drawn) | 6 | -7 | -2 | 0 | -6 | 1
CC(=O)Nc1ccc(CN2CCCN(C)CC2)cc1 | 30* | -16 | -6 | 0 | 1 | 2
CC(Cl)=CCn1c(NCCc2ccccc2)nc2c1c(=O)n(C)c(=O)n2C | 1 | 0 | 0 | -1 | 1 | 1
CC(=O)N1CCN(C(=O)COc2ccc(N(C)S(=O)(=O)c3cccs3)cc2)CC1 | -1 | 20* | -1 | 18 | -22 | 2
CN(C)CCCNC(=O)N1c2ccccc2C=Cc2ccccc21 | 72* | -29 | -22 | -16 | 68* | 1
CC1(C)C(C=C(Cl)Cl)C1C(=O)Nc1ccc(S(=O)(=O)Nc2ncccn2)cc1 (stereo not drawn) | 14 | -1 | -5 | 4 | -8 | 1
CN1CCN(NC(=O)c2ccc(Cl)cc2Cl)CC1 | 5 | -4 | -3 | -4 | -1 | 1
CCN(CC)c1c([N+](=O)[O-])c(=O)n(C)c2ccccc12 | 3 | 8 | -4 | 4 | -1 | -1
CCN(CC)c1nc2c(c(=O)n(C)c(=O)n2C)n1CCCc1ccccc1 | 9 | -1 | 2 | -2 | -9 | 2
COc1ccc(C(=O)Nc2cc(OC)c(Cl)cc2OC)cc1 | 17 | -2 | -6 | 0 | 0 | 0
CCn1c(NC(=O)C(C)C)c(-c2cccs2)c(=O)c2ccccc21 | -3 | 5 | 6 | -2 | -6 | 1
O=C(/C=C\c1ccccc1)NCC(=O)N/N=C/c1ccc(O)cc1O | 0 | -6 | -3 | 8 | -9 | 0
Cc1ccc(NC(=O)c2ccc(-n3cncn3)c([N+](=O)[O-])c2)cc1 | 4 | -4 | 1 | 0 | 1 | 5
Cc1ccc(S(=O)(=O)CCC(=O)OC(C)C(=O)N2CCc3ccccc32)cc1 (stereo not drawn) | 4 | -1 | -4 | -1 | 2 | 2
CCOc1ccc(OCCC(=O)OCC(=O)Nc2ccc(C)c(S(=O)(=O)N3CCCCC3)c2)cc1 | 27* | -23 | 5 | -6 | 7 | 24
CC(C)c1[nH]nc2c1C1(CCN(Cc3ccccc3)CC1)C(C#N)=C(N)O2 | 2 | 1 | -3 | 14 | 32* | 3
Cc1cc(O)c(-c2cc(C(=O)Nc3ccc(S(=O)(=O)N4CCOCC4)cc3)[nH]n2)cc1C | 2 | -1 | 6 | -16 | 20 | 17
COc1cc2c(cc1OC)CN(C(=O)c1cccc(S(=O)(=O)N(C)C)c1)CC2 | -5 | 14 | 5 | 17 | 29* | 1
O=C(Nc1ccc(Cl)cc1)Nc1nc(-c2ccccc2O)cs1 | 36* | -31 | 8 | -23 | 29* | 18
COc1ccc(C(=O)NCCN2CCOCC2)cc1[N+](=O)[O-] | 6 | -2 | -5 | 4 | -11 | 0
CCN(CC)S(=O)(=O)c1ccc(C(=O)NCc2ccc3c(c2)cc(C)n3C)cc1 | -2 | -2 | 2 | -17 | 55* | 1
Cc1sc2nc(CN(Cc3cccs3)C(=O)NC3CCCCC3)[nH]c(=O)c2c1C | -3 | 29* | -1 | 0 | -15 | 1
